Measured values as given in ChEMBL document CHEMBL3352814, “Design, synthesis and biological evaluation of biphenylamide derivatives as Hsp90 C-terminal inhibitors” (Eur J Med Chem, 2015).

What was measured:
[1] = Antiproliferative activity against human SKBR3 cells after 72 hrs by MTS/PMS assay; type: functional, cell-based; settings: SK-BR-3, 72 h
Outline: (§1)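 Cells kept in 1:1 Advanced DMEM/F12 with non-essential amino acids, 2 mM L-glutamine, penicillin/streptomycin and 10% FBS at 37 °C, 5% CO2. Seeded 2000 cells/well, attached overnight, then given compound at varying concentrations in DMSO (1% final) for 72 h. Viable cells read by MTS/PMS. Normalised to 1% DMSO wells as 100% proliferation. IC50 from separate experiments run in triplicate.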

MCF7 = test: Antiproliferative activity against human MCF7 cells after 72 hrs by MTS/PMS assay; type: functional, cell-based; settings: MCF7, 72 h; outline: as §1

Row | SMILES | IC50 [1] | IC50 (MCF7)
1 | CN1CCC(Oc2ccc(-c3ccc(NC(=O)c4cnc5ccccc5c4)cc3)cc2)CC1 | 2420 nM | 2760 nM
2 | COc1cccc(-c2cc(C(=O)Nc3ccc(-c4ccc(OC5CCN(C)CC5)cc4Cl)cc3)ccc2OC)c1 | 1280 nM | 1480 nM
3 | CN1CCC(Oc2ccc(-c3ccc(NC(=O)c4ccc(-c5ccccc5)cc4)cc3)cc2)CC1 | 4590 nM | 4440 nM
4 | CC(=O)Oc1ccc(C(=O)Nc2cccc(-c3cccc(OC4CCN(C)CC4)c3)c2)cc1CC=C(C)C | 1760 nM | 1700 nM
5 | Cc1ccc(C(=O)Nc2ccc(-c3ccc(OC4CCN(C)CC4)cc3)cc2)cc1 | 980 nM | 1270 nM
6 | COc1cccc(-c2cc(C(=O)Nc3ccc(-c4ccc(OC5CCN(C)CC5)cc4)cc3NC(C)=O)ccc2OC)c1 | 3510 nM | 1660 nM
7 | Cc1cc(C(=O)Nc2ccc(-c3ccc(OC4CCN(C)CC4)cc3)cc2)ccc1Cl | 1110 nM | 1030 nM
8 | COc1cccc(-c2cc(C(=O)Nc3ccc(-c4ccc(OC5CCN(C)CC5)cn4)cc3)ccc2OC)c1 | 1910 nM | 1300 nM
9 | COc1cccc(-c2cc(C(=O)Nc3ccc(-c4ccc(OC5CCN(C)CC5)cc4[N+](=O)[O-])cc3)ccc2OC)c1 | 1180 nM | 1300 nM
10 | COc1cccc(-c2cccc(C(=O)Nc3ccc(-c4ccc(OC5CCN(C)CC5)cc4)cc3)c2)c1 | 810 nM | 1020 nM
11 | COc1cccc(-c2cc(C(=O)Nc3ccc(-c4ccc(OC5CCN(C)CC5)cc4)c([N+](=O)[O-])c3)ccc2OC)c1 | 2480 nM | 3320 nM
12 | COc1ccc(C(=O)Nc2ccc(-c3ccc(OC4CCN(C)CC4)cc3)cc2)cc1-c1ccc(O)cc1 | 130 nM | 500 nM
13 | COc1cccc(-c2cc(C(=O)Nc3ccc(-c4ccc(OC5CCN(C)CC5)cc4)c(OC)c3)ccc2OC)c1 | 900 nM | 1500 nM
14 | COc1cccc(-c2cc(C(=O)Nc3ccc(-c4ccc(OC5CCN(C)CC5)c(NC(C)=O)c4)cc3)ccc2OC)c1 | 2660 nM | 1840 nM
15 | COc1cccc(-c2cc(C(=O)Nc3ccc(-c4ccc(OC5CCN(C)CC5)c(C)c4)cc3)ccc2OC)c1 | 830 nM | 1690 nM
16 | CN1CCC(Oc2ccc(-c3ccc(NC(=O)c4ccc(C(C)(C)C)cc4)cc3)cc2)CC1 | 1260 nM | 1080 nM
17 | COc1cccc(-c2cc(C(=O)Nc3ccc(-c4ccc(OC5CCN(C)CC5)c([N+](=O)[O-])c4)cc3)ccc2OC)c1 | 2070 nM | 1230 nM
18 | COc1cccc(-c2cc(C(=O)Nc3ccc(-c4ccc(OC5CCN(C)CC5)cc4)cc3N)ccc2OC)c1 | 3210 nM | 2250 nM
19 | COc1ccc(C(=O)Nc2ccc(-c3ccc(OC4CCN(C)CC4)cc3)cc2)cc1-c1cccc(OC(C)=O)c1 | 270 nM | 620 nM
20 | COc1cccc(-c2cc(C(=O)Nc3ccc(-c4ccc(OC5CCN(C)CC5)cc4)c(N)c3)ccc2OC)c1 | 3900 nM | 2070 nM
21 | COc1ccc(C(=O)Nc2ccc(-c3ccc(OC4CCN(C)CC4)cc3)cc2)cc1-c1cccc(N)c1 | 1520 nM | 1670 nM
22 | Cc1ccc(C(=O)Nc2ccc(-c3ccc(OC4CCN(C)CC4)cc3)cc2)cc1Cl | 1960 nM | 2280 nM
23 | Cc1ccc(C(=O)Nc2ccc(-c3ccc(OC4CCN(C)CC4)cc3)cc2)cc1Br | 2800 nM | 3350 nM
24 | COc1cccc(-c2cc(C(=O)Nc3ccc(-c4ccc(OC5CCN(C)CC5)c(N)c4)cc3)ccc2OC)c1 | 2230 nM | 5950 nM
25 | CN1CCC(Oc2ccc(-c3ccc(NC(=O)c4cc(Cl)cc(Cl)c4)cc3)cc2)CC1 | 810 nM | 1680 nM
26 | COc1cccc(-c2cc(C(=O)Nc3ccc(-c4ccc(OC5CCN(C)CC5)cc4)c(Cl)c3)ccc2OC)c1 | 2210 nM | 3440 nM
27 | COc1cccc(-c2cc(C(=O)Nc3ccc(-c4ccc(OC5CCN(C)CC5)cc4OC)cc3)ccc2OC)c1 | 1410 nM | 1350 nM
28 | COc1cccc(-c2cc(C(=O)Nc3ccc(-c4ccc(OC5CCN(C)CC5)cc4)c(C)c3)ccc2OC)c1 | 970 nM | 1570 nM
